In ChEMBL document CHEMBL1154691, “Synthesis and evaluation of a new generation of orally efficacious benzimidazole-based poly(ADP-ribose) polymerase-1 (PARP-1) inhibitors as anticancer agents” (J Med Chem, 2009):

Columns and labels:
[1] = Half life in CD1 mouse at 3.0 mg/kg, iv; format: ADME, organism-based; design: dose 3 mg/kg, route intravenous; details: in vivo
Outline: (§1)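 Male CD-1 mice (26-30 g) were dosed iv via the tail vein or po by gavage. Blood was taken by cardiac puncture after CO₂ asphyxiation at set times. Plasma proteins were precipitated with acidified methanol. Samples were quantified by LC-ESI-MS against external standards from spiked control plasma.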

[2] = molecular target: T1, Poly [ADP-ribose] polymerase 1 (Homo sapiens, UniProt P09874); experiment: Inhibition of PARP1 by scintillation counting
T1 sequence (P09874 whole entry): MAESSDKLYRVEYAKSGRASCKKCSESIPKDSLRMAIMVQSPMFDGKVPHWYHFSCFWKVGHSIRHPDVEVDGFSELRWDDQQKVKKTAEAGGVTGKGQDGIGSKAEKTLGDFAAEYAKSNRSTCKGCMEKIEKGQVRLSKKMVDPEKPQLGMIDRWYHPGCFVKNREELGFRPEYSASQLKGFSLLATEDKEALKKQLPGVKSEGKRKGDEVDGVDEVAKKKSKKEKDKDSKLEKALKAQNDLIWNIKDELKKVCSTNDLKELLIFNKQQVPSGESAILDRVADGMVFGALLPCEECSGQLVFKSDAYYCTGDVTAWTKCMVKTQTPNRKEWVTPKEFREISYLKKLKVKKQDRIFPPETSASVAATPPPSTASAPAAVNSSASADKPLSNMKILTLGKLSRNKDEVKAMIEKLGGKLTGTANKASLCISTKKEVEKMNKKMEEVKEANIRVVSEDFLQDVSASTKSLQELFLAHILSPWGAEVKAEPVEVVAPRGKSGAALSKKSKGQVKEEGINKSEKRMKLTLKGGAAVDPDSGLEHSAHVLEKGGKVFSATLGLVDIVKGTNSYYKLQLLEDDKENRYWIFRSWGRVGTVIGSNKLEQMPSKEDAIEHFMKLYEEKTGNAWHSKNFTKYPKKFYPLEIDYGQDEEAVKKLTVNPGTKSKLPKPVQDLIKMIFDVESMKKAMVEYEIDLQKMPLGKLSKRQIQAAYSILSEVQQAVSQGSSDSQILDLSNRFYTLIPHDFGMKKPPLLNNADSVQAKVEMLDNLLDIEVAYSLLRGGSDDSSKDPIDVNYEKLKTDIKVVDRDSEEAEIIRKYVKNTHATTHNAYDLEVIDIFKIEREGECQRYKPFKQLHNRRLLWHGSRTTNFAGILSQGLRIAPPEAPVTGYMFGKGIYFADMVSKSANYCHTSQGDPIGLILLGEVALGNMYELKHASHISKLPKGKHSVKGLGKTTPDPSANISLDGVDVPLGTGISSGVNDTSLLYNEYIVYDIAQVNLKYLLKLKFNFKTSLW

[3] = Oral bioavailability in CD1 mouse at 10 mg/kg; format: ADME, organism-based; details: in vivo; outline: as §1
[4] = molecular target: T1, Poly [ADP-ribose] polymerase 1; experiment: Inhibition of PARP1 in human C41 cells after 30 mins by cell-based assay
[5] = Volume of distribution in CD1 mouse at 3.0 mg/kg, iv; format: ADME, organism-based; design: dose 3 mg/kg, route intravenous; details: in vivo; outline: as §1
[6] = AUC in CD1 mouse at 3.0 mg/kg, iv; format: ADME, organism-based; design: dose 3 mg/kg, route intravenous; details: plasma; outline: as §1
[7] = Clearance in CD1 mouse at 3.0 mg/kg, iv; format: ADME, organism-based; design: dose 3 mg/kg, route intravenous; details: in vivo; outline: as §1
[8] = Cmax in CD1 mouse at 10 mg/kg, po; format: ADME, organism-based; design: dose 10 mg/kg, route oral; details: in vivo; outline: as §1
[9] = AUC in CD1 mouse at 10 mg/kg, po; format: ADME, organism-based; design: dose 10 mg/kg, route oral; details: plasma; outline: as §1
[10] = tested on: B16-F10; experiment: Antitumor activity against mouse B16F10 cells implanted in C57BL/6 mouse at 30 mg/kg, po BID for 5 days measured on day 19 in presence of DNA alkylating agent temozolomide; format: functional; details: read-out: TGI
Outline: (§2)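 B16F10 syngeneic model: cells in Matrigel (1:1) were injected sc into the flank at 6 × 10⁴ cells per mouse. Recipients were female C57BL/6 mice, 6-8 weeks old, 18-20 g. Temozolomide was given po q.d. at 50 mg/kg/day for 5 consecutive days. Over the same period the PARP inhibitor was given po b.i.d. Read-out was relative tumor growth inhibition on the stated day.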

[11] = tested on: B16-F10; experiment: Antitumor activity against mouse B16F10 cells implanted in C57BL/6 mouse at 30 mg/kg, po BID for 5 days measured on day 12 in presence of DNA alkylating agent temozolomide; format: functional; details: read-out: TGI; outline: as §2
[12] = tested on: B16-F10; experiment: Antitumor activity against mouse B16F10 cells implanted in C57BL/6 mouse at 10 mg/kg, po BID for 5 days measured on day 12 in presence of DNA alkylating agent temozolomide; format: functional; details: read-out: TGI; outline: as §2
[13] = tested on: B16-F10; experiment: Antitumor activity against mouse B16F10 cells implanted in C57BL/6 mouse at 60 mg/kg, po BID for 5 days measured on day 19 in presence of DNA alkylating agent temozolomide; format: functional; details: read-out: TGI; outline: as §2
[14] = tested on: B16-F10; experiment: Antitumor activity against mouse B16F10 cells implanted in C57BL/6 mouse at 10 mg/kg, po BID for 5 days measured on day 19 in presence of DNA alkylating agent temozolomide; format: functional; details: read-out: TGI; outline: as §2
[15] = tested on: B16-F10; experiment: Antitumor activity against mouse B16F10 cells implanted in C57BL/6 mouse at 60 mg/kg, po BID for 5 days measured on day 12 in presence of DNA alkylating agent temozolomide; format: functional; details: read-out: TGI; outline: as §2
[16] = tested on: B16-F10; experiment: Antitumor activity against mouse B16F10 cells implanted in C57BL/6 mouse at 30 mg/kg, po BID for 5 days measured on day 16 in presence of DNA alkylating agent temozolomide; format: functional; details: B16-F10, read-out: TGI; outline: as §2
[17] = tested on: B16-F10; experiment: Antitumor activity against mouse B16F10 cells implanted in C57BL/6 mouse at 3 mg/kg, po BID for 5 days measured on day 16 in presence of DNA alkylating agent temozolomide; format: functional; details: read-out: TGI
[18] = tested on: B16-F10; experiment: Antitumor activity against mouse B16F10 cells implanted in C57BL/6 mouse at 10 mg/kg, po BID for 5 days measured on day 16 in presence of DNA alkylating agent temozolomide; format: functional; details: B16-F10, read-out: TGI; outline: as §2
[19] = tested on: B16-F10; experiment: Antitumor activity against mouse B16F10 cells implanted in C57BL/6 mouse at 3 mg/kg, po BID for 5 days measured on day 19 in presence of DNA alkylating agent temozolomide; format: functional; details: read-out: TGI
[20] = tested on: B16-F10; experiment: Antitumor activity against mouse B16F10 cells implanted in C57BL/6 mouse at 50 mg/kg, po QD for 5 days measured on day 16; format: functional; details: read-out: TGI
[21] = tested on: B16-F10; experiment: Antitumor activity against mouse B16F10 cells implanted in C57BL/6 mouse at 50 mg/kg, po QD for 5 days measured on day 12; format: functional; details: read-out: TGI

For `NC(=O)c1cccc2[nH]c(-c3ccc(-c4ncc[nH]4)cc3)nc12`, which half-life [1] is on record?
The half-life was 33.6 min.

And the Ki [2]?
Its Ki is 2.2 nM.

What about the bioavailability [3] of the same compound?
The bioavailability was 0%.

And the EC50 [4]?
Its EC50 is 2.2 nM.

What about the Vd [5] of the same compound?
The Vd was 26 L/kg.

What about the AUC [6] of the same compound?
The AUC was 0.31 µM·h.

What about the clearance [7] of the same compound?
The clearance was 533 mL/min/kg.

With `NC(=O)c1cccc2[nH]c(-c3ccc(-c4cnco4)cc3)nc12` as the compound, how does the Cmax [8] read?
Its Cmax is 70 nM.

What about the half-life [1] of the same compound?
Its half-life is 58.2 min.

What about the Ki [2] of the same compound?
Its Ki is 0.76 nM.

What about the bioavailability [3] of the same compound?
The bioavailability was 6%.

And the EC50 [4]?
Its EC50 is 0.99 nM.

And the Vd [5]?
Its Vd is 26 L/kg.

What about the AUC [9] of the same compound?
The AUC was 0.11 µM·h.

What about the AUC [6] of the same compound?
The AUC was 0.54 µM·h.

And the clearance [7]?
The clearance was 300 mL/min/kg.

With `NC(=O)c1cccc2[nH]c(-c3ccc(-c4nnn[nH]4)cc3)nc12` as the compound, how does the Ki [2] read?
Its Ki is 20 nM.

Which Ki [2] does the source give for `NC(=O)c1cccc2[nH]c(-c3ccc(-c4ccno4)cc3)nc12` here?
Its Ki is 10 nM.

What about the EC50 [4] of the same compound?
Its EC50 is over 1000 nM.

For `NC(=O)c1cccc2[nH]c(-c3ccc(-c4nnco4)cc3)nc12`, which Cmax [8] is on record?
The Cmax was 2700 nM.

What about the half-life [1] of the same compound?
Its half-life is 21.6 min.

And the Ki [2]?
Its Ki is 1 nM.

What about the bioavailability [3] of the same compound?
The bioavailability was 41%.

What about the EC50 [4] of the same compound?
The EC50 was 3.7 nM.

And the Vd [5]?
The Vd was 1.7 L/kg.

And the inhibition in vivo at 30 mg/kg [10]?
Its inhibition in vivo at 30 mg/kg is 72%.

And the inhibition in vivo at 30 mg/kg [11]?
The inhibition in vivo at 30 mg/kg was 59%.

And the inhibition in vivo at 10 mg/kg [12]?
Its inhibition in vivo at 10 mg/kg is 57%.

And the inhibition in vivo at 60 mg/kg [13]?
The inhibition in vivo at 60 mg/kg was 81%.

What about the inhibition in vivo at 10 mg/kg [14] of the same compound?
The inhibition in vivo at 10 mg/kg was 53%.

What about the AUC [9] of the same compound?
The AUC was 4 µM·h.

What about the AUC [6] of the same compound?
Its AUC is 3 µM·h.

And the inhibition in vivo at 60 mg/kg [15]?
Its inhibition in vivo at 60 mg/kg is 67%.

What about the clearance [7] of the same compound?
The clearance was 55 mL/min/kg.

For `NC(=O)c1cccc2[nH]c(-c3ccc(-c4cn5ccc(C(F)(F)F)cc5n4)cc3)nc12`, which Ki [2] is on record?
The Ki was 6.8 nM.

What about the EC50 [4] of the same compound?
The EC50 was 20 nM.

With `NC(=O)c1cccc2[nH]c(-c3ccc(-c4nc(=S)o[nH]4)cc3)nc12` as the compound, how does the Ki [2] read?
The Ki was 3.8 nM.

What about the EC50 [4] of the same compound?
Its EC50 is 328 nM.

With `NC(=O)c1cccc2[nH]c(-c3ccc(-c4cccnc4)cc3)nc12` as the compound, how does the Cmax [8] read?
The Cmax was 2200 nM.

And the half-life [1]?
Its half-life is 34.8 min.

What about the bioavailability [3] of the same compound?
The bioavailability was 73%.

What about the Vd [5] of the same compound?
The Vd was 7.3 L/kg.

What about the AUC [9] of the same compound?
Its AUC is 2.7 µM·h.

And the AUC [6]?
The AUC was 1.1 µM·h.

What about the clearance [7] of the same compound?
Its clearance is 147 mL/min/kg.

For `NC(=O)c1cccc2[nH]c(-c3ccc(-c4csc(N)n4)cc3)nc12`, which Ki [2] is on record?
The Ki was 2.2 nM.

And the EC50 [4]?
Its EC50 is 26 nM.

For `NC(=O)c1cccc2[nH]c(-c3ccc(-c4cscn4)cc3)nc12`, which Ki [2] is on record?
The Ki was 1.7 nM.

What about the EC50 [4] of the same compound?
The EC50 was 3.7 nM.

With `NC(=O)c1cccc2[nH]c(-c3ccc(-c4cnc[nH]4)cc3)nc12` as the compound, how does the Ki [2] read?
The Ki was 1.2 nM.

And the EC50 [4]?
Its EC50 is 3.7 nM.

For `NC(=O)c1cccc2[nH]c(-c3ccc(-c4ccccn4)cc3)nc12`, which inhibition in vivo at 30 mg/kg [16] is on record?
Its inhibition in vivo at 30 mg/kg is 72%.

And the inhibition in vivo at 3 mg/kg [17]?
The inhibition in vivo at 3 mg/kg was 66%.

And the Cmax [8]?
The Cmax was 1800 nM.

And the half-life [1]?
The half-life was 37.2 min.

What about the bioavailability [3] of the same compound?
Its bioavailability is 141%.

And the inhibition in vivo at 10 mg/kg [18]?
The inhibition in vivo at 10 mg/kg was 83%.

And the inhibition in vivo at 3 mg/kg [19]?
The inhibition in vivo at 3 mg/kg was 23%.

And the Vd [5]?
The Vd was 6.6 L/kg.

What about the inhibition in vivo at 30 mg/kg [10] of the same compound?
The inhibition in vivo at 30 mg/kg was 70%.

What about the inhibition in vivo at 10 mg/kg [14] of the same compound?
Its inhibition in vivo at 10 mg/kg is 32%.

And the AUC [9]?
The AUC was 6.1 µM·h.

What about the AUC [6] of the same compound?
Its AUC is 1.3 µM·h.

And the clearance [7]?
The clearance was 123 mL/min/kg.

What does the source list for `NC(=O)c1cccc2[nH]c(-c3ccc(-c4n[nH]c(=O)o4)cc3)nc12`?
Ki [2]: 1.6 nM; EC50 [4]: 64 nM

For `NC(=O)c1cccc2[nH]c(-c3ccc(-c4ccncc4)cc3)nc12`, which Cmax [8] is on record?
Its Cmax is 760 nM.

And the half-life [1]?
Its half-life is 24 min.

What about the bioavailability [3] of the same compound?
The bioavailability was 44%.

What about the Vd [5] of the same compound?
The Vd was 5.9 L/kg.

What about the AUC [9] of the same compound?
The AUC was 1.4 µM·h.

What about the AUC [6] of the same compound?
Its AUC is 0.94 µM·h.

And the clearance [7]?
Its clearance is 167 mL/min/kg.

Which results are given for `NC(=O)c1cccc2[nH]c(-c3ccc(-c4ccccc4)cc3)nc12`?
Ki [2]: 2 nM; EC50 [4]: 71 nM

What does the source list for `NC(=O)c1cccc2[nH]c(-c3ccc(-c4cn5ccccc5n4)cc3)nc12`?
Ki [2]: 2.9 nM; EC50 [4]: 20 nM

With `NC(=O)c1cccc2[nH]c(-c3ccc(-c4nc(=O)o[nH]4)cc3)nc12` as the compound, how does the Ki [2] read?
The Ki was 16 nM.

With `Cn1ccc(-c2ccc(-c3nc4c(C(N)=O)cccc4[nH]3)cc2)n1` as the compound, how does the Ki [2] read?
The Ki was 4.5 nM.

And the EC50 [4]?
The EC50 was 20 nM.

For `Cc1noc(-c2ccc(-c3nc4c(C(N)=O)cccc4[nH]3)cc2)n1`, which Ki [2] is on record?
Its Ki is 4 nM.

And the EC50 [4]?
The EC50 was 9.1 nM.

Which results are given for `NC(=O)c1cccc2[nH]c(-c3ccc(-c4nsc(=O)[nH]4)cc3)nc12`?
Ki [2]: 5.2 nM; EC50 [4]: 461 nM

Which Ki [2] does the source give for `Cc1nc(-c2ccc(-c3nc4c(C(N)=O)cccc4[nH]3)cc2)co1` here?
Its Ki is 2.4 nM.

What about the EC50 [4] of the same compound?
Its EC50 is 18 nM.

With `Cn1nnc2c(C(N)=O)ncn2c1=O` [TEMOZOLOMIDE] as the compound, how does the inhibition in vivo at 50 mg/kg [20] read?
The inhibition in vivo at 50 mg/kg was 56%.

What about the inhibition in vivo at 50 mg/kg [21] of the same compound?
The inhibition in vivo at 50 mg/kg was 43%.
